What was measured:
[1] = target: Phosphatidylinositol 3-kinase catalytic subunit type 3 (Homo sapiens, UniProt Q8NEB9); assay: Binding affinity to human wild-type partial length VPS34 (S282 to H879 residues) expressed in mammalian expression system by kinome scan assay
In short: (§1)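 DNA-tagged kinases competed against immobilized ligand with an 11-point 3-fold serial dilution starting from 30 μM. Kinase bound measured by qPCR of the DNA tags. Kd from standard dose–response curves with the Hill equation (Hill slope −1); mean of duplicate experiments.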

[2] = target: Serine/threonine-protein kinase mTOR (Homo sapiens, UniProt P42345); assay: Binding affinity to wild-type human partial length mTOR (L1382 to W2549 residues) expressed in mammalian expression system by kinome scan assay; in short: as §1
[3] = target: Phosphatidylinositol 4,5-bisphosphate 3-kinase catalytic subunit beta isoform (Homo sapiens, UniProt P42338); assay: Binding affinity to human wild-type partial length PI3Kbeta (P118 to S1070 residues) expressed in mammalian expression system by kinome scan assay; in short: as §1
Phosphatidylinositol 4,5-bisphosphate 3-kinase catalytic subunit beta isoform, sequence (P42338 whole entry, the tested form may be a part, canonical isoform): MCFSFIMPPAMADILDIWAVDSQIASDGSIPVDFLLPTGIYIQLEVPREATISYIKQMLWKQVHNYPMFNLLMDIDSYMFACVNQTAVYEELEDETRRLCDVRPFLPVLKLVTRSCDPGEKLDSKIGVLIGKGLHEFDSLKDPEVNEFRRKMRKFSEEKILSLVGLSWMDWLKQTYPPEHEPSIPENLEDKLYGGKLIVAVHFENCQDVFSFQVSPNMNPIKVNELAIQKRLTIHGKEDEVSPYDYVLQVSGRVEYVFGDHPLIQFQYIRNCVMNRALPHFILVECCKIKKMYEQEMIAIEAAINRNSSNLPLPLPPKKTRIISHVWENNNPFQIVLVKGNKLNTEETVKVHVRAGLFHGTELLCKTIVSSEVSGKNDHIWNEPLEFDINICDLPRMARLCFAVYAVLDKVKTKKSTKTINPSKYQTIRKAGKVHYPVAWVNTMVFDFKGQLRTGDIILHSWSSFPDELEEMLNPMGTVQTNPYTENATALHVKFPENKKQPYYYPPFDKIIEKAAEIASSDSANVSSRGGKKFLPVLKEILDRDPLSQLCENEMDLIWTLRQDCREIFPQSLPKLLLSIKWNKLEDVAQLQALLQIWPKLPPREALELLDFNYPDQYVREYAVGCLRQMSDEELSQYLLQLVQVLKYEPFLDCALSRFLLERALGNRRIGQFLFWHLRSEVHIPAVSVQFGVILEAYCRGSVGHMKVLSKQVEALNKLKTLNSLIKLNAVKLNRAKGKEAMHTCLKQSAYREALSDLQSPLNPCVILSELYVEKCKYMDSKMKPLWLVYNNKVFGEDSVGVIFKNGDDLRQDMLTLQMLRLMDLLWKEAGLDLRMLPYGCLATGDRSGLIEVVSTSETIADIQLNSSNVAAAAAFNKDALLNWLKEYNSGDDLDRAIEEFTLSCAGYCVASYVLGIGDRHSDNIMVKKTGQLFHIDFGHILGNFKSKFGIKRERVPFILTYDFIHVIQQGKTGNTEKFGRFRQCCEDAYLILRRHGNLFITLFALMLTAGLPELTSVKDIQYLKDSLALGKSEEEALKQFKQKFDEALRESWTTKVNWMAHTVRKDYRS

mTORC1 = mTORC1 (Homo sapiens, UniProt P42345); assay: Inhibition of mTORC1 in human A2058 cells assessed as reduction in ribosomal protein S6 phosphorylation at Ser235/236 residues incubated for 1 hr by Western blot analysis; type: cell-based
In short: (§2)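 In-cell Western assay. A2058 cells (2 × 10^4/well) grown 24 h at 37 °C, 5% CO2, then exposed 1 h to inhibitor or DMSO. Cells fixed in 4% PFA, blocked, and stained for the phospho-protein with α-tubulin as internal standard; infrared fluorescence read-out. Signals normalized to tubulin and to DMSO controls to derive IC50.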

mTORC2 = mTORC2 (Homo sapiens, UniProt P42345); assay: Inhibition of mTORC2 in human A2058 cells assessed as reduction in PKB phosphorylation at S473 residues incubated for 1 hr by Western blot analysis; type: cell-based; in short: as §2
CYP1A1 = target: T1, CYP1A1 (Homo sapiens, UniProt P04798); assay: Substrate activity at recombinant human CYP1A1 expressed in baculovirus infected insect cells assessed as parent compound remaining at 1 uM incubated for 60 mins in absence of NADP+-regenerating system by LC-MS analysis; type: ADME; details: read-out: Stability
T1 sequence (P04798 whole entry): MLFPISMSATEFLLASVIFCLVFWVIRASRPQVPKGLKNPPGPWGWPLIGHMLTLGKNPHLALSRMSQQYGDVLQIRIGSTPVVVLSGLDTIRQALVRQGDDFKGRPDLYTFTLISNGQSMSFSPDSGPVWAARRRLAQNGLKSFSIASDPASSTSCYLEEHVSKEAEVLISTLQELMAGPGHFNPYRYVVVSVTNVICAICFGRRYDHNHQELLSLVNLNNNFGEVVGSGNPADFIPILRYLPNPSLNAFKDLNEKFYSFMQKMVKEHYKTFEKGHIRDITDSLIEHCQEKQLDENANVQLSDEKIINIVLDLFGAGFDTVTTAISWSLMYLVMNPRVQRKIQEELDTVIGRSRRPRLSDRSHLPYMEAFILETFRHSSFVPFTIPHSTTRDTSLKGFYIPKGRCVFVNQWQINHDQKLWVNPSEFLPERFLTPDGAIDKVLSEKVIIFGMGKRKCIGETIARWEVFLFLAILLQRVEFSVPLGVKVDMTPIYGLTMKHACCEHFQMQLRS
In short: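 Baculovirus/insect-cell Supersomes, each expressing a single human CYP, at 25 pmol/mL. Compound at 1 μM (0.25% DMSO), 37 °C, 60 min. Reactions run with a NADP+-regenerating cofactor mix or, as negative control, without cofactors and glucose-6-phosphate dehydrogenase. Stopped with ACN containing internal standard. Duplicates; % remaining from absolute amounts.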

Homo sapiens [4] = species: Homo sapiens; assay: Selectivity ratio of Kd for binding affinity to human wild-type partial length PI3Kalpha (R108 to N1068 residues) expressed in mammalian expression system to Kd for binding affinity to wild-type human partial length mTOR (L1382 to W2549 residues) expressed in mammalian expression system
In short: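 Ratio of Kd values from the DNA-tagged kinase competition binding assay (qPCR read-out, 11-point 3-fold dilution from 30 μM, Hill fit with slope −1, duplicates): PI3Kα Kd divided by mTOR Kd.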

[5] = target: PI3-kinase p110-alpha/p85-alpha (Homo sapiens, UniProt P42336); assay: Inhibition of alexa fluor 647-labeled kinase tracer 314 binding to recombinant human full-length N-terminal His6-tagged p110alpha/p85alpha expressed in baculovirus expression system by TR-FRET assay
PI3-kinase p110-alpha/p85-alpha, sequence (P27986 whole entry, the tested form may be a part): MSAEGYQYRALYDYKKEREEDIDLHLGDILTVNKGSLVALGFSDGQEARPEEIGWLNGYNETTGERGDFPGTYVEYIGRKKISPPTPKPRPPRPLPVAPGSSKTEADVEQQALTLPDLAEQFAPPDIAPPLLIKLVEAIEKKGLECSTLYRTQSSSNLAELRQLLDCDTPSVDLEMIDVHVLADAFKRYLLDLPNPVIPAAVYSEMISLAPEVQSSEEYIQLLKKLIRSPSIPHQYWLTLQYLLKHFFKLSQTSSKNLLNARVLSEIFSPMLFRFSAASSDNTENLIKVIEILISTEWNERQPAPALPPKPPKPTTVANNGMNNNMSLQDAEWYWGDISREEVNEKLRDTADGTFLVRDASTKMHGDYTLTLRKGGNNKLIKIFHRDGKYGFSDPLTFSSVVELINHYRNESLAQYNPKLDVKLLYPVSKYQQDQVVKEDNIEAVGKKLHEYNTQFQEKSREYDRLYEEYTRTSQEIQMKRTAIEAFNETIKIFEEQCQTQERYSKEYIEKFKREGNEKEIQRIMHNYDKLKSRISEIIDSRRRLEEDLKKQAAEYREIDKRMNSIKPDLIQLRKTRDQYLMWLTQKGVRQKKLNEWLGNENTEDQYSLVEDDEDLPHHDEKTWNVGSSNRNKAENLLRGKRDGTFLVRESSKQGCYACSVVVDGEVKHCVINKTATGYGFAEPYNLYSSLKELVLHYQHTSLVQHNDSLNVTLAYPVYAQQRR
PI3-kinase p110-alpha/p85-alpha, sequence (P42336 whole entry, the tested form may be a part): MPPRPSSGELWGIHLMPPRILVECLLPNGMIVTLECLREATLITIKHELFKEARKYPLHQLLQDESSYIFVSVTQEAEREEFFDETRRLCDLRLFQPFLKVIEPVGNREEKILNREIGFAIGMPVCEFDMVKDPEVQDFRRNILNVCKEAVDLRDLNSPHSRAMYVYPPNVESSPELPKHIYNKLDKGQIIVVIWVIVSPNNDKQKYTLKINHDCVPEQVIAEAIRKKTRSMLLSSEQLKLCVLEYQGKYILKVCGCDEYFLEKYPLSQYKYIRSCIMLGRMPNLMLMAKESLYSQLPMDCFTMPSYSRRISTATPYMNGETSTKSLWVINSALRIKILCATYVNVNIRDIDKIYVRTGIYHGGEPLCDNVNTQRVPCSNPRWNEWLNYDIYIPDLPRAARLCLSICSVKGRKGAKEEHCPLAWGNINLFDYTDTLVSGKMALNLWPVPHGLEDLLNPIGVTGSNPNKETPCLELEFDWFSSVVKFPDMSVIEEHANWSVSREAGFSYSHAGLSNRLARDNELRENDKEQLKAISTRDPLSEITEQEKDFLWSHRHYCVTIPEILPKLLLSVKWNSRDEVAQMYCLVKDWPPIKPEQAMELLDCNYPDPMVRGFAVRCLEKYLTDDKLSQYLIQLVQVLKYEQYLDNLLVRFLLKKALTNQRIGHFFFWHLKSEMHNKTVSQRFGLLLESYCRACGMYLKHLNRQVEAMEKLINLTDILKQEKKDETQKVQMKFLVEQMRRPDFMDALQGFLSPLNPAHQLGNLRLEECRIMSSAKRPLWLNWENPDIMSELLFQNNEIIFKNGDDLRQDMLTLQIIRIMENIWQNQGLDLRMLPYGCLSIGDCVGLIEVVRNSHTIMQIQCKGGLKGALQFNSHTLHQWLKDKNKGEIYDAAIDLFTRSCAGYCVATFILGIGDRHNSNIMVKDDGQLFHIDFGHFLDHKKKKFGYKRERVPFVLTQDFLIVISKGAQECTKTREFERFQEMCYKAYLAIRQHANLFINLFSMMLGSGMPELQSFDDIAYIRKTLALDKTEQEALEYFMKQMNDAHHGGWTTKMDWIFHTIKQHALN

[6] = target: Phosphatidylinositol 4-kinase beta (Homo sapiens, UniProt Q9UBF8); assay: Binding affinity to wild-type human full-length PI4Kbeta (M1 to M828 residues) expressed in mammalian expression system by kinome scan assay
Phosphatidylinositol 4-kinase beta, sequence (Q9UBF8 whole entry, the tested form may be a part): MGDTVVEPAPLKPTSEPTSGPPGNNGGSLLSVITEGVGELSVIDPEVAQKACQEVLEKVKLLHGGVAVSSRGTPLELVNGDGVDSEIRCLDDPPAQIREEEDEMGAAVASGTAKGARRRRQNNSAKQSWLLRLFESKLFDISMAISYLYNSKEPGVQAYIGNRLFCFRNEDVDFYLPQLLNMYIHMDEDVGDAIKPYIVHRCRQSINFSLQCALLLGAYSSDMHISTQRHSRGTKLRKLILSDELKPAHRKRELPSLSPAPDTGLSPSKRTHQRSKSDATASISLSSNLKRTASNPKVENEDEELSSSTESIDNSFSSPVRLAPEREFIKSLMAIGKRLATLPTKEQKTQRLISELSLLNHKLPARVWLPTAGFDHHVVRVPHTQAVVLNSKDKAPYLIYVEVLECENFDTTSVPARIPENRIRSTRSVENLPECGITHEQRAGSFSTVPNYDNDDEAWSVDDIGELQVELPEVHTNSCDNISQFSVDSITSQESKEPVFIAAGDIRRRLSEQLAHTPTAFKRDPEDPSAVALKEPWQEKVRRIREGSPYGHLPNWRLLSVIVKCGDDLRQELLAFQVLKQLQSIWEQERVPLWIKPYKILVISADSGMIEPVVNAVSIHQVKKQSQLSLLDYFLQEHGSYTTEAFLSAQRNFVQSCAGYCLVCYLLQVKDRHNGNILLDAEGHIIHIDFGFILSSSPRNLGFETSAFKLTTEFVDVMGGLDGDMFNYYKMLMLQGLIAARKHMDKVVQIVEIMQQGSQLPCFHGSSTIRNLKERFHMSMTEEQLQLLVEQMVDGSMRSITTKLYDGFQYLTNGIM
In short: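 Competition binding: compound competes with an immobilized ligand for a DNA-tagged kinase. The 11-point, 3-fold serial dilution starts at 30 μM. Bound kinase is quantified by qPCR of the DNA tag. Kd is fitted to a standard dose–response curve using the Hill equation with slope fixed at −1, and reported as the mean of duplicate experiments.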

Homo sapiens [7] = species: Homo sapiens; assay: Selectivity ratio of Ki for inhibition of alexa fluor 647-labeled kinase tracer 314 binding to recombinant human full-length N-terminal His6-tagged p110alpha/p85alpha expressed in baculovirus expression system to Ki for inhibition of alexa fluor 647-labeled kinase tracer 314 binding to recombinant human N-terminal GST-fused mTOR (1360 to 2549 residues) expressed in baculovirus expression system
In short: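 Ratio of Ki values from the TR-FRET tracer 314 displacement assays. p110α: His6-tagged enzyme, biotin anti-His antibody and Eu-streptavidin (2 nM each), tracer at 20 nM, buffer 50 mM HEPES pH 7.5, 10 mM MgCl2, 1 mM EGTA, 0.01% Brij-35. mTOR: GST-mTOR 1360–2549, Eu-anti-GST, tracer 10 nM, HEPES/5 mM MgCl2/EGTA/Pluronic buffer.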

Phosphatidylinositol 3-kinase catalytic subunit type 3, sequence (Q8NEB9 whole entry, the tested form may be a part): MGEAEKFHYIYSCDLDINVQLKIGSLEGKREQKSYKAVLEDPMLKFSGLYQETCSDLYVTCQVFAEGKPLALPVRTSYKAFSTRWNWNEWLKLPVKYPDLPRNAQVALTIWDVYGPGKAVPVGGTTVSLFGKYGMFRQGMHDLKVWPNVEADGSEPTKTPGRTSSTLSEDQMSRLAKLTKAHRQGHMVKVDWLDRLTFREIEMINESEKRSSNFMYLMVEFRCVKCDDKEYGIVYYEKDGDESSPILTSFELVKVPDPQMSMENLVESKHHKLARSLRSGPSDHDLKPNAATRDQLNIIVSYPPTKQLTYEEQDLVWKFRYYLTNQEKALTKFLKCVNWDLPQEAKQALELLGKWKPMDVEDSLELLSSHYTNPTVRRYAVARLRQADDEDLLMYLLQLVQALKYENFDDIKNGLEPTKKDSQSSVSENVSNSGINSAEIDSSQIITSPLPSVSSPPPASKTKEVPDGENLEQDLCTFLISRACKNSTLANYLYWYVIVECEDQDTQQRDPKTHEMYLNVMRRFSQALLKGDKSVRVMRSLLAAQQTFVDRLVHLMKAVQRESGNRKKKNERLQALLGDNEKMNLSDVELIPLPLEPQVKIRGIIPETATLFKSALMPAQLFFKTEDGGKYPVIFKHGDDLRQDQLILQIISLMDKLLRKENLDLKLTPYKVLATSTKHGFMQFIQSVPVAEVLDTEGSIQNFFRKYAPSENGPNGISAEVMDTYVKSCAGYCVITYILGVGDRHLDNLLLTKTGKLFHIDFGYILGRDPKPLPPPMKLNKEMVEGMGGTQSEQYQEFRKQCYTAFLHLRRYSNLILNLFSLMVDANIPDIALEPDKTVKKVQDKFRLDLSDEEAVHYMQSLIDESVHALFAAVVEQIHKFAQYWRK

Kd [1] [nM]	Kd [2] [nM]	Kd [3] [nM]	IC50 (mTORC1) [nM]	IC50 (mTORC2) [nM]	remaining at 1 h, 1 µM (CYP1A1) [%]	Selectivity ratio (Homo sapiens [4])	Ki [5] [nM]	Kd [6] [nM]	Ratio Ki (Homo sapiens [7])	Compound
980	14	1400	55	77	93	8.6	536	> 30000	214	C[C@@H]1COCCN1c1nc(-c2cnc(N)nc2)nc2c1C[C@@H]1COCCN21
3200	3.5	7500	60	94	96	457	1690	> 30000	212	C[C@@H]1COCCN1c1nc(-c2cnc(N)cn2)nc2c1C[C@@H]1COCCN21
2100	34	4100	61	133	109	17.9	2150	> 30000	165	C[C@@H]1COCCN1c1nc(-c2ccc(N)nc2)nc2c1C[C@@H]1COCCN21
